From ChEMBL document CHEMBL3621150, “Characterization of 2,4-Diamino-6-oxo-1,6-dihydropyrimidin-5-yl Ureido Based Inhibitors of Trypanosoma brucei FolD and Testing for Antiparasitic Activity” (J Med Chem, 2015)
The source made the active and inactive calls. The calls are words filed in the database; no cut-off is given here.

How the values were obtained:
[1] = Inhibition of Trypanosoma brucei FolD dehydrogenase activity assessed as formation of 5,10-CH=THF from 5,10-CH2-THF after 5 mins by spectrophotometric analysis
Method in brief: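 Recombinant T. brucei FolD from E. coli BL21 (DE3), Ni²⁺-affinity purified. Assay at 27 °C in 25 mM MOPS pH 7.3 with 30 mM 2-mercaptoethanol, 35 μM mTHF and 1 mM NADP⁺, started with NADP⁺. Reaction stopped at 5 min with an equal volume of 1 M HCl, product read at 350 nm (ε 24.9 mM⁻¹ cm⁻¹). Compounds from 10 mM DMSO stocks, first tested at 0–50–100 μM. Data fitted to a competitive model by linear regression.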

[2] = system: Trypanosoma brucei brucei; assay: Antiparasitic activity against bloodstream form of Trypanosoma brucei brucei 427 […] assessed as growth inhibition after 72 hrs by Alamar Blue assay; format: functional, organism-based
THP-1 = assay: Cytotoxicity against macrophages differentiated from human THP1 cells assessed as cell viability after 72 hrs by MTT assay; format: cell-based; conditions: THP-1, 72 h
Method in brief: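 THP1-differentiated macrophages, 10⁵ cells/well, adhered overnight, then exposed to a compound concentration range for 72 h at 37 °C. MTT at 0.5 mg/mL added for 4 h in the dark, and formazan dissolved in isopropanol. Absorbance read at 570 nm with 660 nm background. Viability given relative to untreated cells, and IC₅₀ from linear regression.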

[3] = Selectivity index, ratio of IC50 for macrophages differentiated from human THP1 cells to IC50 for bloodstream form of Trypanosoma brucei brucei 427; format: toxicity, cell-based, THP-1; conditions: read-out: Ratio IC50
Method in brief: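 Bloodstream-form T. b. brucei 427 in HMI-9 with 10% heat-inactivated FBS at 37 °C, 5% CO2: about 2,000 cells per well with serial drug dilutions for 72 h, then resazurin 45.5 μM for 4 h, fluorescence ex 528/em 590 nm. THP1-differentiated macrophages at 10⁵ cells/well: 72 h at 37 °C, MTT 4 h, A570 minus 660 nm versus untreated. Both IC50s by linear regression.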

[4] = Competitive inhibition of Pseudomonas aeruginosa FolD dehydrogenase activity
[5] = Competitive inhibition of recombinant Leishmania major hexahistidine-tagged FolD dehydrogenase activity expressed in Escherichia coli by Michaelis-Menten plot analysis in presence of 5,10-CH2-THF
[6] = Trypanosoma brucei, 427, 72 h, read-out: IC50

Compound	IC50 [1] [µM]	Ki [1] [µM]	IC50 [2, 6] [µM]	IC50 (THP-1) [µM]	selectivity ratio [3]	Ki [4] [µM]	Ki [5] [µM]	growth inhibition (GI) [2]	IC50 [2]
Nc1nc(N)c(NC(=O)Nc2ccc(C(=O)N[C@@H](CCC(=O)O)C(=O)O)cc2)c(=O)[nH]1	2.2	1.1	49	194	4	–	–	–	–
Nc1nc2c(c(=O)[nH]1)N1C(=O)N(c3ccc(C(=O)NC(CCC(=O)O)C(=O)O)cc3)CC1CN2 (stereo unspecified)	20	8.5	57	103	1.8	0.03	0.105	–	–
CCOC(=O)CC[C@H](NC(=O)c1ccc(NC(=O)Nc2c(N)nc(N)[nH]c2=O)cc1)C(=O)OCC	250	–	92	205	2.2	–	–	–	–
Cc1ccc(C(=O)Nc2ccc(S(=O)(=O)O)c3cc(S(=O)(=O)O)cc(S(=O)(=O)O)c23)cc1NC(=O)c1cccc(NC(=O)Nc2cccc(C(=O)Nc3cc(C(=O)Nc4ccc(S(=O)(=O)O)c5cc(S(=O)(=O)O)cc(S(=O)(=O)O)c45)ccc3C)c2)c1	–	–	–	–	–	–	–	Active	–
Nc1nc(N)c(NC(=O)Nc2ccc(C(=O)NCCCC(=O)O)cc2)c(=O)[nH]1	213	168	–	98	–	–	–	–	Not Active
Nc1nc(N)c(NC(=O)Nc2ccc(C(=O)N[C@@H](Cc3ccc(O)cc3)C(=O)O)cc2)c(=O)[nH]1	9.3	7.3	–	77	–	–	–	–	Not Active
Nc1nc(N)c(NC(=O)Nc2ccc(C(=O)N[C@@H](Cc3ccccc3)C(=O)O)cc2)c(=O)[nH]1	1.1	0.54	–	94	–	–	–	–	Not Active
N=C(N)c1ccc(OCCCCCOc2ccc(C(=N)N)cc2)cc1 [PENTAMIDINE]	–	–	0.0016	–	–	–	–	–	–
C[C@H](NC(=O)c1ccc(NC(=O)Nc2c(N)nc(N)[nH]c2=O)cc1)C(=O)O	6.3	3.2	–	113	–	–	–	–	Not Active
Nc1nc(N)c(NC(=O)Nc2ccc(C(=O)N[C@@H](CCCC(=O)O)C(=O)O)cc2)c(=O)[nH]1	1	0.48	–	90	–	–	–	–	Not Active
CCOC(=O)c1ccc(NC(=O)Nc2c(N)nc(N)[nH]c2=O)cc1	250	–	89	97	1.1	–	–	–	–
Nc1nc(N)c(NC(=O)Nc2ccc(C(=O)O)cc2)c(=O)[nH]1	83	–	74	97	1.3	–	–	–	–
